Experimental data published in ChEMBL document CHEMBL1649414, “Synthesis and antiprotozoal activity of N-alkoxy analogues of the trypanocidal lead compound 4,4'-bis(imidazolinylamino)diphenylamine with improved human blood-brain barrier permeability” (J Med Chem, 2011).
Active and inactive are the calls of the source. The rule behind the calls is not given here.

Key:
Plasmodium falciparum = assay: Antiprotozoal activity against chloroquine and pyrimethamine-resistant erythrocytic stages of Plasmodium falciparum K1 by [3H]hypoxanthine incorporation assay; assay type: functional, organism-based
Summary of the method: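 P. falciparum K1 (chloroquine- and pyrimethamine-resistant) erythrocytic stages; IC50 determined by [3H]hypoxanthine incorporation assay.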

[1] = Selectivity index, ratio of IC50 for rat L6 cells to IC50 for Trypanosoma brucei rhodesiense STIB900; assay type: toxicity, cell-based; settings: L6 cells versus Trypanosoma brucei rhodesiense STIB900, read-out: Ratio IC50
Summary of the method: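 Selectivity index = IC50 (rat L-6 myoblasts)/IC50 (T. b. rhodesiense STIB900 bloodstream forms). Both IC50 values were determined by Alamar blue assay.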

[2] = Selectivity index, ratio of IC50 for rat L6 cells to IC50 for chloroquine and pyrimethamine-resistant erythrocytic stages of Plasmodium falciparum K1; assay type: toxicity, cell-based; settings: L6 cells versus Plasmodium falciparum K1 erythrocytic stages, read-out: Ratio IC50
Summary of the method: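 Selectivity index = IC50 (rat L-6 myoblasts, Alamar blue assay)/IC50 (P. falciparum K1 erythrocytic stages, [3H]hypoxanthine incorporation assay).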

[3] = system: Trypanosoma brucei rhodesiense; assay: Antitrypanosomal activity against Trypanosoma brucei rhodesiense STIB900 infected in NMRI mouse assessed as host survival after 60 days at 20 mg/kg, ip qd for 4 days administered after 3 to 6 days postinfection; assay type: functional, organism-based; parameters: dose 20 mg/kg
Summary of the method: (§1)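 Female NMRI mice infected ip with 2 10^4 bloodstream STIB900 forms; groups of four dosed ip (4 × 20 mg/kg) or orally (4 × 50 mg/kg) on days 3–6 post-infection; untreated infected controls. Tail-blood parasitemia followed to day 60; surviving aparasitemic mice at day 60 counted cured; mean survival and relapse days recorded.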

[4] = system: Trypanosoma brucei rhodesiense; assay: Antitrypanosomal activity against Trypanosoma brucei rhodesiense STIB900 infected in NMRI mouse assessed as host survival after 60 days at 50 mg/kg, po qd for 4 days administered after 3 to 6 days postinfection; assay type: functional, organism-based; parameters: dose 50 mg/kg; summary of the method: as §1
[5] = system: Trypanosoma brucei rhodesiense; assay: Antitrypanosomal activity against Trypanosoma brucei rhodesiense STIB900 infected in NMRI mouse assessed as day of host death after 60 days at 20 mg/kg, ip qd for 4 days administered after 3 to 6 days postinfection; assay type: functional; settings: route intraperitoneal
Summary of the method: (§2)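 Female NMRI mice infected ip with 2 104 bloodstream forms of T. b. rhodesiense STIB900. Groups of four mice were treated ip (4 × 20 mg/kg) or po (4 × 50 mg/kg) on four consecutive days, days 3–6 postinfection. Untreated infected controls were included. Tail blood parasitemia was monitored to day 60. Day of death was recorded (cured mice counted as >60) to give mean survival days.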

[6] = system: Trypanosoma brucei rhodesiense; assay: Antitrypanosomal activity against Trypanosoma brucei rhodesiense STIB900 infected in NMRI mouse assessed as day of host death after 60 days at 50 mg/kg, po qd for 4 days administered after 3 to 6 days postinfection; assay type: functional; summary of the method: as §2
[7] = system: Trypanosoma brucei rhodesiense; assay: Antiprotozoal activity against bloodstream forms of Trypanosoma brucei rhodesiense STIB900 by alamar blue assay; assay type: functional, organism-based
Summary of the method: (§3)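 Alamar blue read-out; IC50 determined against bloodstream-form STIB900 trypanosomes, axenically grown L. donovani MHOM/ET/67/L82 amastigotes, or rat skeletal myoblast L-6 cells (cytotoxicity).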

Leishmania donovani = assay: Antiprotozoal activity against amastigotes of Leishmania donovani MHOM/ET/67/L82 by alamar blue assay; assay type: functional, organism-based; summary of the method: as §3
L6 = assay: Cytotoxicity against rat L6 cells; assay type: cell-based; summary of the method: as §3
Trypanosoma cruzi = assay: Antiprotozoal activity against trypomastigote forms of Trypanosoma cruzi Tulahuen C2C4 expressing LacZ by colorimetric CPRG assay

Compound | IC50 (Plasmodium falciparum) [µM] | selectivity ratio [1] | selectivity ratio [2] | Activity [3] | Activity [4] | Activity [5] [days] | Activity [6] [days] | IC50 [7] [µM] | IC50 (Leishmania donovani) [µM] | IC50 (L6) [µM] | IC50 (Trypanosoma cruzi) [µM]
c1cc(Nc2ccc(NC3=NCCN3)cc2)ccc1NC1=NCCN1 | 0.009 | 3070 | 24100 | Active | inactive | >60 | 7.75 | – | – | – | –
CCON1CCN=C1Nc1ccc(Nc2ccc(NC3=NCCN3OCC)cc2)cc1 | 0.59 | 55 | 68 | inactive | inactive | 7 | 7 | 0.73 | 62 | 40 | 87
c1ccc(CON2CCN=C2Nc2ccc(Nc3ccc(NC4=NCCN4OCc4ccccc4)cc3)cc2)cc1 | 0.2 | 34.7 | 56 | inactive | inactive | 7 | 7 | 0.32 | 104 | 11 | 6.6
O=C1c2ccccc2C(=O)N1CCN(OCc1ccccc1)C(=S)Nc1ccc(Nc2ccc(NC(=S)N(CCN3C(=O)c4ccccc4C3=O)OCc3ccccc3)cc2)cc1 | 1.36 | – | – | – | – | – | – | 86.7 | 36 | > 102 | > 100
c1cc(Nc2ccc(NC3=NCCN3OC3CCCCO3)cc2)ccc1NC1=NCCN1OC1CCCCO1 (stereo not given) | 0.75 | 17 | 26 | inactive | inactive | 7 | 7 | 1.18 | 41 | 20 | 24
CON1CCN=C1Nc1ccc(Nc2ccc(NC3=NCCN3OC)cc2)cc1 | 0.45 | 65.6 | 120 | inactive | inactive | 7 | 7 | 0.83 | 39 | 54 | 136
c1cc(Nc2ccc(NC3=NCCS3)cc2)ccc1NC1=NCCS1 | 2.43 | 4.7 | 21 | – | – | – | – | 11.1 | 120 | 52 | 30
CON(CCN1C(=O)c2ccccc2C1=O)C(=S)Nc1ccc(Nc2ccc(NC(=S)N(CCN3C(=O)c4ccccc4C3=O)OC)cc2)cc1 | 2.64 | – | – | – | – | – | – | 73.8 | 69 | > 124 | > 124
ON1CCN=C1Nc1ccc(Nc2ccc(NC3=NCCN3O)cc2)cc1 | 0.055 | 236 | 1670 | inactive | inactive | 25.3 | 7 | 0.37 | 58 | 92 | > 204
CON(CCNC(=S)Nc1ccc(Nc2ccc(NC(=S)NCCN(OC)S(=O)(=O)c3ccccc3[N+](=O)[O-])cc2)cc1)S(=O)(=O)c1ccccc1[N+](=O)[O-] | 1.81 | – | – | – | – | – | – | 61.3 | 68 | > 107 | > 108
CCON(CCNC(=S)Nc1ccc(Nc2ccc(NC(=S)NCCN(OCC)S(=O)(=O)c3ccccc3[N+](=O)[O-])cc2)cc1)S(=O)(=O)c1ccccc1[N+](=O)[O-] | 1.94 | – | 35 | – | – | – | – | 14.9 | 14 | 67 | > 104
